Compound activity deposited in PubChem BioAssay by several laboratories.
Only a selection was taken, and hits are over-represented in it overall.
L major viab – reduces viability of Leishmania major promastigotes | inhibition, % at 10 µM | 200,000 tested, 9% active | resazurin fluorescence viability; in the data active = inhibition above about 50%;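 note: promastigotes grown with compound for 44 hours at 28 °C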
S1P4 agonist – activates the human S1P4 receptor; S1P4-expressing cell line, agonist reporter assay; AID 1509; 220,000 tested, 0.35% active; activation, % at 4.98 µM; in the data active = activation above about 11%;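 note: 0% = DMSO vehicle and 100% = reference agonist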
MDM2 E3 inh – blocks human Mdm2 ubiquitin ligase activity. 210,000 tested, 0.11% active. signal enhancement, % at 5 µM. AID 1230. cell-based MDM2 ubiquitination luciferase reporter, 2 h; 0 = plate control, 100 = twice control, blank-subtracted. Q00987;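 active = signal enhancement of 30% or more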;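 note: luminescence tracks abundance of the self-degrading MDM2-luciferase fusion protein; higher signal means inhibition of MDM2 E3 ligase activity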
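Buffer or medium: Cells held in DMEM | Assay system: Stable mammalian line carrying autodegrading MDM2–luciferase fusion reporter | Quantity: 2000 cells/well | Times: 4 h settle plus 2 h compound, 37 °C | Doses: One concentration, 5 µM, with 0.2% DMSO | Technique: Luminescence with SteadyLite reagent, 15 min at room temperature | Benchmarks: Plate controls and plate blanks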
S1P4 antagonist – antagonists of human S1P4 receptor; S1P4-expressing cells, antagonist mode, reporter read-out; O95977; AID 1510; 220,000 tested, 0.26% active; inhibition, % at 4.98 µM; in the data active = inhibition above about 29%;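 note: 0% = wells stimulated with agonist and 100% = vehicle wells without agonist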
S1P3 antag – blocks the human S1P3 receptor; 170,000 tested, 0.27% active; CHO S1P3 NFAT-BLA reporter, FRET fluorescence, antagonist mode; Q99500; AID 485; inhibition, % at 4.98 µM;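 active = inhibition above the plate cutoff, the mean inhibition of test wells on that plate plus 3 SD, cut at about 28% in these data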;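 note: cells challenged with S1P at its EC80 of 0.8 µM; blue over green emission ratio from cleaved BLA substrate after 4 h stimulation; 0% = S1P-stimulated wells and 100% = unstimulated DMSO-only wells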
Target sequence (Q99500 whole entry, looked up): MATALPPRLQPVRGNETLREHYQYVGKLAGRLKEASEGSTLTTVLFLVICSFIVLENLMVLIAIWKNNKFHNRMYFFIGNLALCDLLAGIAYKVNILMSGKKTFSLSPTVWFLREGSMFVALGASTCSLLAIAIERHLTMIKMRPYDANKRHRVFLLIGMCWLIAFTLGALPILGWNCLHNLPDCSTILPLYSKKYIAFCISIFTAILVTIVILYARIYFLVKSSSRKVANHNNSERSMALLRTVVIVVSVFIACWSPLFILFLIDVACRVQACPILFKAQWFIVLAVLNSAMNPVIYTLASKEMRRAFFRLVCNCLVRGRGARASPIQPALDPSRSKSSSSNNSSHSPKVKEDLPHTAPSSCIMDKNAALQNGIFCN
* marks the source's active call; other numbers are inactive results; · = not tested or not shown.

SMILES | L major viab | S1P4 agonist | MDM2 E3 inh | S1P4 antagonist | S1P3 antag
CC(=O)OCC1(C)CN(c2ccccc2)N(C(C)=O)C1=O (stereo unspecified) | -13 | -1 | -7 | 8 | -12
Cc1onc(-c2ccccc2)c1C(=O)NC(=S)NNC(=O)c1ccccc1O | 67* | 0 | -14 | 3 | 18
CC(C)(C)OC(=O)N1CCC(CNC(=O)c2cccs2)CC1 | · | 0 | 1 | 2 | -5
CCN(CC)S(=O)(=O)c1ccc(C(=O)Oc2cc(C)[nH]c(=O)c2[N+](=O)[O-])cc1 | -3 | 0 | 1 | -11 | 2
COc1ccc(C2(CNC(=O)c3ccc(OCC(C)C)cc3)CCOCC2)cc1 | 49 | -2 | -5 | -5 | -2
C=CCNc1nc(N2CCCCC2)c(C#N)c2c1CN(Cc1ccccc1)CC2 | 47 | 2 | -16 | 2 | ·
CCC(CC)C(=O)Nc1cccc(C(=O)c2ccccc2)c1 | 7 | 1 | -7 | 9 | ·
COc1cc2cc(CN(Cc3cccnc3)C(=O)Nc3ccccc3F)c(=O)[nH]c2cc1OC | 1 | 0 | 10 | -7 | -1
COCC(C)n1c(SCC(=O)c2cc(C)n(C)c2C)nc2ccccc2c1=O (stereo unspecified) | 84* | 1 | 7 | -14 | -2
O=C(CSc1nnc(SCc2ccc(Cl)cc2)s1)N/N=C/c1c[nH]c2ccccc12 | 65* | -2 | 4 | -3 | 1
Brc1cccc(OCCN2CCCCC2)c1 | 96* | 0 | 23 | -16 | -1
CCOc1cc(/C=C/C(=O)c2ccc(C)cc2)ccc1OCC(=O)N(C)C | 100* | 1 | 0 | 15 | -17
O=C(CCNC(=O)c1ccccc1Cl)Nc1ccc(Cl)c(C(F)(F)F)c1 | 51* | 2 | 3 | -25 | -2
O=C(c1ccc(Cl)cc1)c1c[nH]c(C(=O)NNc2ccccc2)c1 | 45 | 0 | -14 | -11 | 9
CCOc1cc(NC(=S)Nc2ccccc2)c(OCC)cc1NC(=O)c1ccc(OC)cc1 | 96* | 1 | -13 | -10 | ·
CCOC(=O)C1=C(N)Oc2cc(O)ccc2C1c1cccnc1 (stereo unspecified) | 92* | -2 | -9 | 7 | -13
Cc1ccc(C2(c3noc(CN(C)Cc4cccnc4)n3)CCCC2)cc1 | 6 | 0 | -8 | 2 | 6
CCOc1ccc(C2Oc3nc(SC)nnc3-c3ccccc3N2C(C)=O)cc1OC (stereo unspecified) | -5 | 1 | -5 | -16 | 55*
COc1ccc(/C=N/NC(=O)c2cc(C34CC5CC(CC(C5)C3)C4)[nH]n2)cc1O | 90* | 1 | -5 | -5 | ·
Cc1nc(C(N)=O)nc2ccccc12 | · | -1 | -8 | -7 | -1
Cc1cc(=O)oc2cc(OCc3ccc(C(=O)N4CCN(c5ccc([N+](=O)[O-])cc5)CC4)cc3)ccc12 | 12 | 0 | -2 | -9 | -7
COC(=O)c1ccc(N2C(=O)Nc3ccccc3N2O)cc1 | 4 | -1 | -5 | 1 | -15
COc1ccc(Cl)cc1NC(=O)CN(C)CC(=O)NC(C)c1ccccc1 (stereo unspecified) | 17 | 1 | -3 | -18 | 13
COc1ccc(CN2C3CCCC2CC(NC(=O)Nc2ccccc2)C3)cc1 (stereo unspecified) | 94* | 0 | 2 | -17 | ·
COc1ccc(CCN(C(=O)C(F)(F)F)C(C(=O)NC2CCCC2)c2cccs2)cc1OC (stereo unspecified) | 59* | -3 | -24 | 4 | ·
SMILES | L major viab | S1P4 agonist | MDM2 E3 inh | S1P4 antagonist | S1P3 antag
C1CN(CC23CC4CC(CC(C4)C2)C3)CCO1 | 81* | 0 | -6 | -22 | ·
O=C(O)CCCN=Cc1c(O)c2ccccc2oc1=O | -7 | 1 | -13 | -15 | 2
O=S(=O)(c1cnccc1N1CCN(/N=C/c2ccc(Cl)cc2)CC1)N1CCCCC1 | 79* | -2 | -9 | 1 | ·
CCN(CC)CCOc1c(Br)ccc2c1sc1nc3n(c(=O)c12)CCC3 | 80* | -2 | -8 | -23 | -64
O=C(c1cc(-c2ccccn2)nc2c(Cl)cccc12)N1CCN(S(=O)(=O)c2ccccc2)CC1 | 81* | 0 | -6 | -10 | -4
O=C(O)c1ccc2nc(-c3ccccc3)c(-c3ccccc3)nc2c1 | 29 | -1 | -13 | -6 | 3
O=C(CSc1cn(CC(=O)N2CCCCCC2)c2ccccc12)NCC1CCCO1 (stereo unspecified) | -4 | 1 | -16 | -1 | -17
C#CCOCCOCCOCCNc1nc(N2CCN(C(=O)[C@H](Cc3cc4ccccc4[nH]3)n3cc([C@@H](N)C(C)CC)nn3)CC2)nc(N2CCN(C(=O)[C@H](Cc3cc4ccccc4[nH]3)n3cc([C@@H](N)CC(C)C)nn3)CC2)n1 (stereo partly specified) | -5 | -3 | · | 2 | -5
COc1ccc(C(=O)Nc2cccnc2)cc1OC | 0 | 1 | 7 | -13 | ·
Cc1ccc(-c2nc(-c3cccnc3)sc2CC(=O)Nc2ccc3nc(C)sc3c2)cc1 | 33 | 1 | -3 | -15 | 9
CCN1CCN(CCCNC(=O)c2csc3c2CCCCC3)CC1 | 99* | -3 | 5 | 3 | -10
O=C(Nn1cnnc1)c1ccccc1CCc1ccccc1 | -2 | -1 | 6 | -8 | 64*
COc1ccc2c(=O)c3c(=O)n(Cc4ccco4)c(-c4cc(OC)c(OC)c(OC)c4)nc3oc2c1 | 67* | 0 | · | -20 | -1
Cc1cccc(NC(=O)C2Cc3ccccc3CN2C(=O)OCc2ccccc2)c1C (stereo unspecified) | 98* | 0 | -9 | -6 | -14
O=C1c2ccccc2NC(c2ccc(O)cc2)N1/N=C/c1ccc(O)cc1 (stereo unspecified) | 67* | -2 | -6 | 1 | 1
CC(Sc1nnc(NC2CCCCC2)s1)C(=O)Nc1ccc2c(c1)C(=O)c1ccccc1C2=O (stereo unspecified) | 66* | 0 | -8 | -22 | 2
Cc1noc(C)c1S(=O)(=O)N1CCC(C(=O)Nc2ccccn2)CC1 | 5 | 2 | 0 | 1 | ·
c1ccc(CC2CCN(Cc3ccccn3)CC2)cc1 | -6 | 0 | -2 | -11 | -23
S=C(NCc1ccco1)Nc1cc(-c2ccccc2)[nH]n1 | 9 | 0 | · | 0 | 24
O=C(CO/N=C/c1ccccc1O)N1CCc2ccccc21 | 75* | -1 | -16 | -16 | -13
CN1CCN(c2nc(N3CCN(CCO)CC3)nc3ccccc23)CC1 | 100* | -3 | 3 | 6 | 6
O=C(Nc1cccc(F)c1)c1ccco1 | 7 | 2 | -5 | -8 | 0
COc1ccc(-c2csc(Nc3ccc(S(N)(=O)=O)cc3)n2)cc1 | 24 | -1 | 4 | -7 | ·
O=C(Nc1ccc(Cc2ccc(NC(=O)C3CC3)c(O)c2)cc1O)C1CC1 | 52* | 2 | 3 | -19 | -16
COc1cc(C(=O)Nc2nc(-c3ccc(C)cc3)cs2)ccc1OCC(=O)N1CCOCC1 | 95* | -1 | -11 | -24 | -7
OCC(CO)(CO)N=Cc1c(O)ccc2ccccc12 | 97* | 0 | -10 | -5 | -4
